Laboratory results taken from ChEMBL document CHEMBL4038284, “Synthesis of novel quinoline-based 4,5-dihydro-1H-pyrazoles as potential anticancer, antifungal, antibacterial and antiprotozoal agents” (Eur J Med Chem, 2017).
Converted amounts (≈) assume the structure as drawn. The source made the active and inactive calls. No cut-off for these calls is given here.

How the values were obtained:
NCI-H522 = assay: Growth inhibition of human NCI-H522 cells at 10 uM incubated for 48 hrs by sulforhodamine B assay; type: functional, cell-based
Procedure, shortened: (§1)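 NCI 60-line panel, single 10 μM dose. Cells were grown in RPMI-1640 with 5% FBS and 2 mM L-glutamine and pre-incubated 24 h before compound addition (DMSO stock). Exposure was 48 h at 37 °C, 5% CO2. Cells were fixed with cold TCA (10% final), stained with 0.4% SRB, bound dye dissolved in 10 mM Tris base, A515 read. Growth was taken relative to time-zero and untreated control plates.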

TK-10 = assay: Growth inhibition of human TK10 cells at 10 uM incubated for 48 hrs by sulforhodamine B assay; type: functional, cell-based
Procedure, shortened: (§2)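 NCI-60 single-dose screen at 10 µM for 48 h. Cells were grown in RPMI-1640 with 5% FBS and 2 mM L-glutamine and preincubated 24 h before compound. Time-zero plates were TCA-fixed at compound addition. After exposure, cells were TCA-fixed, stained with SRB and read at 515 nm. Percentage growth was calculated against time-zero and untreated-control absorbances.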

LOX IMVI = assay: Growth inhibition of human LOXIMVI cells at 10 uM incubated for 48 hrs by sulforhodamine B assay; type: functional, cell-based; procedure, shortened: as §1
Candida albicans [1] = assay: Antifungal activity against Candida albicans ATCC 10231 incubated for 48 hrs under dark condition by broth microdilution method; type: functional; conditions: ATCC 10231, 48 h
Procedure, shortened: (§3)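 CLSI M27-A3 broth microdilution in RPMI-1640, DMSO ≤1%, compounds at 250-0.98 µg/mL final. Inoculum 1-5 × 10^3 CFU/mL. Incubated 48 h at 30 °C in a moist dark chamber, read at OD405. MIC80 and MIC50 taken from % inhibition dose-response curves (mean ± SEM, triplicate). Amphotericin B was the positive control.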

Candida albicans [2] = assay: Growth inhibition of Candida albicans ATCC 10231 at 15.62 ug/ml incubated for 48 hrs under dark condition by broth microdilution method relative to control; type: functional; conditions: ATCC 10231, 48 h, read-out: GI
Procedure, shortened: (§4)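 CLSI M27-A3 broth microdilution in RPMI-1640, DMSO ≤1%. Inoculum 1-5 × 10^3 CFU/mL. Incubated 48 h at 30 °C, dark. % inhibition = 100 − (OD405 test − sterility control)/(OD405 growth control − sterility control), with growth and sterility control wells. Triplicate.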

HOP-62 = assay: Growth inhibition of human HOP62 cells at 10 uM incubated for 48 hrs by sulforhodamine B assay; type: functional, cell-based
Procedure, shortened: (§5)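 NCI 60-cell-line screen at a single 10 µM dose. Cells in RPMI-1640 with 5% FBS and 2 mM L-glutamine, pre-incubated 24 h, then treated for 48 h at 37 °C. TCA fixation, sulforhodamine B staining, absorbance at 515 nm. Percentage growth calculated against time-zero and untreated controls.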

COLO 205 = assay: Growth inhibition of human COLO205 cells at 10 uM incubated for 48 hrs by sulforhodamine B assay; type: functional, cell-based; procedure, shortened: as §5
Staphylococcus aureus [3] = assay: Antibacterial activity against vancomycin-intermediate Staphylococcus aureus after 24 hrs by resazurin dye based microdilution assay; type: functional
Procedure, shortened: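 MIC taken as the lowest concentration giving visible inhibition and/or by resazurin (1 mg/mL). Gentamicin was the control. Run in duplicate, repeated at least three times.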

SNB-75 = assay: Growth inhibition of human SNB75 cells at 10 uM incubated for 48 hrs by sulforhodamine B assay; type: functional, cell-based; procedure, shortened: as §2
SN12C = assay: Growth inhibition of human SN12C cells at 10 uM incubated for 48 hrs by sulforhodamine B assay; type: functional, cell-based; procedure, shortened: as §2
Candida albicans [4] = assay: Growth inhibition of Candida albicans ATCC 10231 at 125 ug/ml incubated for 48 hrs under dark condition by broth microdilution method relative to control; type: functional; conditions: ATCC 10231, 48 h, read-out: GI; procedure, shortened: as §4
Neisseria gonorrhoeae = assay: Antibacterial activity against beta lactamase positive Neisseria gonorrhoeae ATCC 31426 by oxidase test; type: functional
Procedure, shortened: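 Agar dilution MIC on GC agar with 1% isovitalex containing increasing compound concentrations. Plates inoculated with about 1×10^4 CFU (5 µL). MIC is the lowest concentration that inhibited growth, with growth confirmed by oxidase test. Run in duplicate, repeated at least three times.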

Cryptococcus neoformans [5] = assay: Antifungal activity against Cryptococcus neoformans ATCC 32264 incubated for 48 hrs under dark condition by broth microdilution method; type: functional; conditions: ATCC 32264, 48 h; procedure, shortened: as §3
M14 = assay: Growth inhibition of human M14 cells at 10 uM incubated for 48 hrs by sulforhodamine B assay; type: functional, cell-based; procedure, shortened: as §1
U-251 = assay: Growth inhibition of human U251 cells at 10 uM incubated for 48 hrs by sulforhodamine B assay; type: functional, cell-based; procedure, shortened: as §2
KM12 = assay: Growth inhibition of human KM12 cells at 10 uM incubated for 48 hrs by sulforhodamine B assay; type: functional, cell-based; procedure, shortened: as §1
SF-539 = assay: Growth inhibition of human SF539 cells at 10 uM incubated for 48 hrs by sulforhodamine B assay; type: functional, cell-based; procedure, shortened: as §1
SK-MEL-28 = assay: Growth inhibition of human SK-MEL-28 cells at 10 uM incubated for 48 hrs by sulforhodamine B assay; type: functional, cell-based; procedure, shortened: as §2
Cryptococcus neoformans [6] = assay: Growth inhibition of Cryptococcus neoformans ATCC 32264 at 15.62 ug/ml incubated for 48 hrs under dark condition by broth microdilution method relative to control; type: functional; conditions: ATCC 32264, 48 h, read-out: GI; procedure, shortened: as §4
A549 = assay: Growth inhibition of human A549/ATCC cells at 10 uM incubated for 48 hrs by sulforhodamine B assay; type: functional, cell-based; procedure, shortened: as §5
Cryptococcus neoformans [7] = assay: Growth inhibition of Cryptococcus neoformans ATCC 32264 at 31.25 ug/ml incubated for 48 hrs under dark condition by broth microdilution method relative to control; type: functional; conditions: ATCC 32264, 48 h, read-out: GI; procedure, shortened: as §4
Staphylococcus aureus [8] = assay: Antibacterial activity against methicillin-resistant Staphylococcus aureus ATCC 43300 after 24 hrs by resazurin dye based microdilution assay; type: functional; conditions: ATCC 43300, 24 h
Procedure, shortened: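 Broth microdilution in Mueller Hinton broth, inoculum 5 × 10^5 – 8 × 10^5. Compound stocks diluted in MHB with 5% DMSO and 0.1% Tween 80. Incubation 24 h at 35-37 °C. MIC is the lowest concentration with visible growth inhibition and/or by resazurin (1 mg/mL) read-out. Gentamicin as control. Run in duplicate, replicated at least three times.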

Candida albicans [9] = assay: Growth inhibition of Candida albicans ATCC 10231 at 3.4 ug/ml incubated for 48 hrs under dark condition by broth microdilution method relative to control; type: functional; conditions: ATCC 10231, 48 h, read-out: GI
SK-OV-3 = assay: Growth inhibition of human SKOV3 cells at 10 uM incubated for 48 hrs by sulforhodamine B assay; type: functional, cell-based; procedure, shortened: as §2
MDA-MB-468 = assay: Growth inhibition of human MDA-MB-468 cells at 10 uM incubated for 48 hrs by sulforhodamine B assay; type: functional, cell-based; procedure, shortened: as §1
MOLT-4 = assay: Growth inhibition of human MOLT4 cells at 10 uM incubated for 48 hrs by sulforhodamine B assay; type: functional, cell-based; procedure, shortened: as §1
HCT-116 = assay: Growth inhibition of human HCT116 cells at 10 uM incubated for 48 hrs by sulforhodamine B assay; type: functional, cell-based; procedure, shortened: as §5
Malme-3M = assay: Growth inhibition of human MALME-3M cells at 10 uM incubated for 48 hrs by sulforhodamine B assay; type: functional, cell-based; procedure, shortened: as §1
HOP-92 = assay: Growth inhibition of human HOP92 cells at 10 uM incubated for 48 hrs by sulforhodamine B assay; type: functional, cell-based; procedure, shortened: as §1

Compound | growth inhibition (GI) (NCI-H522) | growth inhibition (GI) (TK-10) | growth inhibition (GI) (LOX IMVI) | MIC50 (Candida albicans [1]) [µg/mL] | MIC80 (Candida albicans [1]) [µg/mL] | inhibition of growth at 15.62 µg/mL (Candida albicans [2]) [%] | growth inhibition (GI) (HOP-62) | growth inhibition (GI) (COLO 205) | MIC (Staphylococcus aureus [3]) [µg/mL] | growth inhibition (GI) (SNB-75) | growth inhibition (GI) (SN12C) | inhibition of growth at 125 µg/mL (Candida albicans [4]) [%] | MIC (Neisseria gonorrhoeae) [µg/mL] | MIC50 (Cryptococcus neoformans [5]) [µg/mL] | MIC80 (Cryptococcus neoformans [5]) [µg/mL] | growth inhibition (GI) (M14) | growth inhibition (GI) (U-251) | growth inhibition (GI) (KM12) | growth inhibition (GI) (SF-539) | growth inhibition (GI) (SK-MEL-28) | also measured
COc1ccc(C(=O)/C=C/c2cccc(Nc3ccnc4cc(Cl)ccc34)c2)cc1 | Active | Active | Active | 250 (≈ 603 µM) | ≥ 250 | 26.8 | Active | Active | > 1000 | Active | Active | 46.8 | > 1000 | ≥ 250 | ≥ 250 | Active | Active | Active | Active | Active | inhibition of growth at 15.62 µg/mL (Cryptococcus neoformans [6]): 5.01%; growth inhibition (GI) (A549): Active; inhibition of growth at 31.25 µg/mL (Cryptococcus neoformans [7]): 7.31%; MIC (Staphylococcus aureus [8]): > 1000 µg/mL; inhibition of growth at 3.4 µg/mL (Candida albicans [9]): 5.88%; growth inhibition (GI) (SK-OV-3): Active; growth inhibition (GI) (MDA-MB-468): Active; growth inhibition (GI) (MOLT-4): Active; growth inhibition (GI) (HCT-116): Active; growth inhibition (GI) (Malme-3M): Active; growth inhibition (GI) (HOP-92): Active
COc1cc(C(=O)/C=C/c2cccc(Nc3ccnc4cc(Cl)ccc34)c2)cc(OC)c1OC | Active | Active | Active | ≥ 250 | ≥ 250 | 4.77 | Active | Active | > 1000 | Active | Active | 10.7 | > 1000 | ≥ 250 | ≥ 250 | Active | Active | Active | Active | Active | inhibition of growth at 15.62 µg/mL (Cryptococcus neoformans [6]): 0%; growth inhibition (GI) (A549): Active; inhibition of growth at 31.25 µg/mL (Cryptococcus neoformans [7]): 3.63%; MIC (Staphylococcus aureus [8]): > 1000 µg/mL; inhibition of growth at 3.4 µg/mL (Candida albicans [9]): 1.24%; growth inhibition (GI) (SK-OV-3): Active; growth inhibition (GI) (MDA-MB-468): Active; growth inhibition (GI) (MOLT-4): Active; growth inhibition (GI) (HCT-116): Active; growth inhibition (GI) (Malme-3M): Active; growth inhibition (GI) (HOP-92): Active
